Where two headings read alike, the source gives them in different places.
How the values were obtained:
[1] = test system: HDAC (HeLa cell nuclear extract); assay: In vitro HDAC inhibition fluorescence assay; assay type: biochemical, human; conditions: read-out: HeLa cell nuclear extract IC50, substrate Boc-Lys(acetyl)-AMC, mean of three experiments
In short: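 HeLa nuclear extract preincubated with test compound at several concentrations, 10 min at 37°C. Boc-Lys(acetyl)-AMC then added and incubated 30 min at 37°C. Reaction stopped with developer containing trypsin and trichostatin A. Fluorescence read 20 min later (ex 390/em 460 nm). Inhibition calculated relative to control wells. IC50 obtained by regression of concentration against inhibition ratio.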

[2] = test system: U937 cells; assay: In vitro antiproliferative assay; assay type: cell-based; conditions: Homo sapiens, U-937, 48 h, read-out: U937 IC50
In short: (§1)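 Cells kept in RPMI-1640 with 10% FBS at 37°C, 5% CO2. Passaged into plates the day before dosing and grown at least 4 h before test compound was added. Exposure was 48 h, then 0.5% MTT for 4 h. Formazan was dissolved in DMSO for 15 min and absorbance read at 570 nm. Inhibition was taken relative to control wells, and IC50 was obtained by regression of concentration versus inhibition ratio.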

[3] = test system: U266 cells; assay: In vitro antiproliferative assay; assay type: cell-based; conditions: Homo sapiens, U-266, 48 h, read-out: U266 IC50
In short: as §1

[4] = test system: KG-1 cells; assay: In vitro antiproliferative assay; assay type: cell-based; conditions: Homo sapiens, KG-1, 48 h, read-out: KG-1 IC50
In short: as §1

[5] = test system: HeLa cells; assay: In vitro antiproliferative assay; assay type: cell-based; conditions: Homo sapiens, 48 h, read-out: HeLa IC50
In short: as §1

[6] = test system: H7402 cells; assay: In vitro antiproliferative assay; assay type: cell-based; conditions: Homo sapiens, H7402, 48 h, read-out: H7402 IC50
In short: as §1

[7] = test system: HCT116 cells; assay: In vitro antiproliferative assay; assay type: cell-based; conditions: Homo sapiens, HCT-116, 48 h, read-out: HCT116 IC50
In short: as §1

[8] = test system: U937 xenograft; assay: In vivo antitumor assay in U937 xenograft model; set-up: species or system male athymic nude mice (BALB/c-nu)
In short: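 U937 cells were injected subcutaneously into the right flank of male BALB/c-nu mice aged 5–6 weeks. After about 10 days, at roughly 100 mm3, mice were randomized six per group. Dosing was oral, 100 mg/kg daily for 12 days, with controls given an equal volume of PBS. Calipers were used every 3 days, V = ab2/2, and RTV = Vt/V0. Body weight was tracked. Tumors were weighed and organs inspected at necropsy. Analysis used a two-tailed t-test, P<0.05.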

[9] = test system: HDAC (HeLa cell nuclear extract); conditions: read-out: HeLa cell nuclear extract IC50; HDAC inhibition; ref Zhang et al.[8]; cited from earlier work
[10] = U937 xenograft mice, 100 mg/kg once a day orally for 12 days

Compound | IC50 [1] [nM] | IC50 [2] [nM] | other results
CCc1cccc(CC)c1NC(=O)N[C@H](C(=O)Nc1ccc(C(=O)NO)cc1)c1ccccc1 [Compound 7j, (S)-4-(2-(3-(2,6-Diethylphenyl)ureido)-2-phenylacetamido)-N-hydroxybenzamide] | 178 |  | 
O=C(Nc1ccc(Cl)cc1Cl)N[C@H](C(=O)Nc1ccc(C(=O)NO)cc1)c1ccccc1 [Compound 7h, (S)-4-(2-(3-(2,4-Dichlorophenyl)ureido)-2-phenylacetamido)-N-hydroxybenzamide] | 1.2 | 5100 | 
Cc1cc(C)cc(NC(=O)N[C@H](C(=O)Nc2ccc(C(=O)NO)cc2)c2ccccc2)c1 [Compound 7i, (S)-4-(2-(3-(3,5-Dimethylphenyl)ureido)-2-phenylacetamido)-N-hydroxybenzamide] | 15 | 5700 | 
O=C(Nc1ccccc1F)N[C@H](C(=O)Nc1ccc(C(=O)NO)cc1)c1ccccc1 [Compound 7d, (S)-4-(2-(3-(2-Fluorophenyl)ureido)-2-phenylacetamido)-N-hydroxybenzamide] | 76.1 |  | 
Cc1ccccc1NC(=O)N[C@H](C(=O)Nc1ccc(C(=O)NO)cc1)c1ccccc1 [Compound 7f, (S)-N-Hydroxy-4-(2-phenyl-2-(3-(o-tolyl)ureido)acetamido)benzamide] | 6.3 |  | 
Cc1ccc(NC(=O)N[C@H](C(=O)Nc2ccc(C(=O)NO)cc2)c2ccccc2)cc1 [Compound 7g, (S)-N-Hydroxy-4-(2-phenyl-2-(3-(p-tolyl)ureido)acetamido)benzamide] | 2.7 | 3100 | 
O=C(NO)c1ccc(NC(=O)[C@@H](NC(=O)c2ccc3ncccc3c2)c2ccccc2)cc1 [Compound 8a, (S)-N-(2-((4-(Hydroxycarbamoyl)phenyl)amino)-2-oxo-1-phenylethyl)quinoline-6-carboxamide] | 168 | 10500 | 
O=C(NO)c1ccc(NC(=O)[C@@H](NC(=O)c2cnccn2)c2ccccc2)cc1 [Compound 8e, (S)-N-(2-((4-(Hydroxycarbamoyl)phenyl)amino)-2-oxo-1-phenylethyl)pyrazine-2-carboxamide] | 353 |  | 
O=C(Nc1cccc2ccccc12)N[C@H](C(=O)Nc1ccc(C(=O)NO)cc1)c1ccccc1 [Compound 7k, (S)-N-Hydroxy-4-(2-(3-(naphthalen-1-yl)ureido)-2-phenylacetamido)benzamide] | 124 |  | 
COc1cccc(CN[C@H](C(=O)Nc2ccc(C(=O)NO)cc2)c2ccccc2)c1 [Compound 9d, (S)-N-Hydroxy-4-(2-((3-methoxybenzyl)amino)-2-phenylacetamido)benzamide] | 70 | 530 | IC50 [3]: 980 nM; IC50 [4]: 900 nM; IC50 [5]: 5400 nM; IC50 [6]: 3500 nM; IC50 [7]: 1300 nM; Relative increment ratio (T/C) ([8]; U937 xenograft in nude mice, 100 mg/kg once a day orally for 12 days): 43%; Body weight loss [8, 10]: no significant body weight loss; Toxic signs in macroscopic analysis of liver and spleen [8, 10]: no evident toxic signs; Oral antitumor activity ([8]; U937 xenograft, 100 mg/kg po, tumor growth curve and final tumor tissue size): comparable with SAHA
O=C(Nc1cccc(Cl)c1)N[C@H](C(=O)Nc1ccc(C(=O)NO)cc1)c1ccccc1 [Compound 7b, (S)-4-(2-(3-(3-Chlorophenyl)ureido)-2-phenylacetamido)-N-hydroxybenzamide] | 12.6 | 2900 | 
O=C(Nc1ccccc1Cl)N[C@H](C(=O)Nc1ccc(C(=O)NO)cc1)c1ccccc1 [Compound 7c, (S)-4-(2-(3-(2-Chlorophenyl)ureido)-2-phenylacetamido)-N-hydroxybenzamide] | 2.3 | 4400 | 
O=C(NO)c1ccc(NC(=O)[C@@H](NC(=O)c2cc3ccccc3[nH]2)c2ccccc2)cc1 [Compound 8d, (S)-N-(2-((4-(Hydroxycarbamoyl)phenyl)amino)-2-oxo-1-phenylethyl)-1H-indole-2-carboxamide] | 53 | 8900 | 
O=C(CCCCCCC(=O)Nc1ccccc1)NO [SAHA, suberoylanilide hydroxamic acid] |  |  | IC50 [9]: 146 nM
COc1cccc(NC(=O)N[C@H](C(=O)Nc2ccc(C(=O)NO)cc2)c2ccccc2)c1 [Compound 7a, (S)-N-Hydroxy-4-(2-(3-(3-methoxyphenyl)ureido)-2-phenylacetamido)benzamide] | 13.3 | 6100 | 
O=C(Nc1ccccc1Br)N[C@H](C(=O)Nc1ccc(C(=O)NO)cc1)c1ccccc1 [Compound 7e, (S)-4-(2-(3-(2-Bromophenyl)ureido)-2-phenylacetamido)-N-hydroxybenzamide] | 4.1 | 2000 | 
O=C(NO)c1ccc(NC(=O)[C@@H](NC(=O)c2ccc3nccnc3c2)c2ccccc2)cc1 [Compound 8b, (S)-N-(2-((4-(Hydroxycarbamoyl)phenyl)amino)-2-oxo-1-phenylethyl)quinoxaline-6-carboxamide] | 163 | 10500 | 
O=C(NO)c1ccc(NC(=O)[C@@H](NC(=O)c2ccc3cc[nH]c3c2)c2ccccc2)cc1 [Compound 8c, (S)-N-(2-((4-(Hydroxycarbamoyl)phenyl)amino)-2-oxo-1-phenylethyl)-1H-indole-6-carboxamide] | 107 | 9800 | 

The next lines start with results.

IC50 [1] [nM] | IC50 [2] [nM] | Compound | other results
72 | 2000 | COc1cc(CN[C@H](C(=O)Nc2ccc(C(=O)NO)cc2)c2ccccc2)ccc1O [Compound 9g, (S)-N-Hydroxy-4-(2-((4-hydroxy-3-methoxybenzyl)amino)-2-phenylacetamido)benzamide] | IC50 [3]: 4300 nM; IC50 [4]: 5600 nM; IC50 [5]: 200 nM; IC50 [6]: 200 nM; IC50 [7]: 6200 nM
128 |  | O=C(/C=C/c1ccc(NC(=O)[C@@H](NC(=O)Nc2ccccc2Cl)c2ccccc2)cc1)NO [Compound 16a, (S, E)-3-(4-(2-(3-(2-Chlorophenyl)ureido)-2-phenylacetamido)phenyl)-N-hydroxyacrylamide] | 
811 |  | Cc1ccccc1NC(=O)N[C@H](C(=O)Nc1ccc(/C=C/C(=O)NO)cc1)c1ccccc1 [Compound 16d, (S, E)-N-Hydroxy-3-(4-(2-phenyl-2-(3-(o-tolyl)ureido)acetamido)phenyl)acrylamide] | 
56.1 | 1100 | O=C(NO)c1ccc(NC(=O)[C@@H](NCc2ccccc2Cl)c2ccccc2)cc1 [Compound 9b, (S)-4-(2-((2-Chlorobenzyl)amino)-2-phenylacetamido)-N-hydroxybenzamide] | IC50 [3]: 2400 nM; IC50 [4]: 3400 nM; IC50 [5]: 6000 nM; IC50 [6]: 4200 nM; IC50 [7]: 5500 nM
50.3 | 980 | O=C(NO)c1ccc(NC(=O)[C@@H](NCc2ccc(O)cc2)c2ccccc2)cc1 [Compound 9f, (S)-N-Hydroxy-4-(2-((4-hydroxybenzyl)amino)-2-phenylacetamido)benzamide] | IC50 [3]: 3300 nM; IC50 [4]: 2500 nM; IC50 [5]: 6800 nM; IC50 [6]: 12400 nM; IC50 [7]: 3000 nM
12.8 | 840 | O=C(NO)c1ccc(NC(=O)[C@@H](NCc2ccccc2Br)c2ccccc2)cc1 [Compound 9c, (S)-4-(2-((2-Bromobenzyl)amino)-2-phenylacetamido)-N-hydroxybenzamide] | IC50 [3]: 2100 nM; IC50 [4]: 1500 nM; IC50 [5]: 15000 nM; IC50 [6]: 7100 nM; IC50 [7]: 2300 nM
13.8 | 950 | O=C(NO)c1ccc(NC(=O)[C@@H](NCc2ccc(Cl)cc2)c2ccccc2)cc1 [Compound 9e, (S)-4-(2-((4-Chlorobenzyl)amino)-2-phenylacetamido)-N-hydroxybenzamide] | IC50 [3]: 3000 nM; IC50 [4]: 2000 nM; IC50 [5]: 15600 nM; IC50 [6]: 9600 nM; IC50 [7]: 3000 nM
105 | 750 | COc1ccccc1CN[C@H](C(=O)Nc1ccc(C(=O)NO)cc1)c1ccccc1 [Compound 9a, (S)-N-Hydroxy-4-(2-((2-methoxybenzyl)amino)-2-phenylacetamido)benzamide] | IC50 [3]: 1500 nM; IC50 [4]: 1100 nM; IC50 [5]: 8000 nM; IC50 [6]: 4100 nM; IC50 [7]: 1400 nM
91.7 |  | O=C(/C=C/c1ccc(NC(=O)[C@@H](NC(=O)Nc2ccccc2Br)c2ccccc2)cc1)NO [Compound 16c, (S, E)-3-(4-(2-(3-(2-Bromophenyl)ureido)-2-phenylacetamido)phenyl)-N-hydroxyacrylamide] | 
215 |  | O=C(/C=C/c1ccc(NC(=O)[C@@H](NC(=O)Nc2ccccc2F)c2ccccc2)cc1)NO [Compound 16b, (S, E)-3-(4-(2-(3-(2-Fluorophenyl)ureido)-2-phenylacetamido)phenyl)-N-hydroxyacrylamide] | 

Reference: PMC4603714 (Drug Design, Development and Therapy, 2015)
